In ChEMBL document CHEMBL3124843, “Synthesis, cytostatic, antimicrobial, and anti-HCV activity of 6-substituted 7-(het)aryl-7-deazapurine ribonucleosides” (J Med Chem, 2014):
Activity calls are given as the source filed them. No rule for the calls is given here.

Key:
Hepatitis C virus [1] = test: Antiviral activity against Hepatitis C virus subtype 1b infected in human HuH7 cells; assay type: functional, organism-based, Hepacivirus hominis; settings: genotype 1b, Huh-7
Hepatitis C virus [2] = test: Antiviral activity against Hepatitis C virus subtype 2a infected in human HuH7 cells; assay type: functional, organism-based, Hepacivirus hominis; settings: genotype 2a, Huh-7
Candida albicans = test: Antifungal activity against Candida albicans after 48 hrs; assay type: functional, organism-based
K562 [3] = test: Cytostatic activity against human K562 cells after 72 hrs by MTT assay; assay type: functional, cell-based; settings: K562, 72 h
Method in brief: (§1)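 IC50 is the concentration that cuts cell growth by 50%, read by quantitative metabolic MTT staining after a 3-day treatment. The resistant sublines were made by raising the concentration of the cytotoxic drug step by step. CEM-DNR-bulk (daunorubicin-selected) stably overexpresses mrp-1. K562-TAX (paclitaxel-selected) expresses only mdr-1. HCT116p53−/− carries null p53 alleles. BJ and MRC-5 are nonmalignant fibroblasts.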

BJ = test: Cytostatic activity against human BJ cells after 72 hrs by MTT assay; assay type: ADME, cell-based; method in brief: as §1
Enterococcus faecalis = test: Antibacterial activity against Enterococcus faecalis CCM 4224 after 24 hrs; assay type: functional, organism-based
[4] = Cytotoxicity against human HuH7 cells infected with Hepatitis C virus subtype 1b; assay type: cell-based, Huh-7
MRC5 = test: Cytostatic activity against human MRC5 cells after 72 hrs by MTT assay; assay type: ADME, cell-based; settings: MRC5, 72 h; method in brief: as §1
Staphylococcus aureus [5] = test: Antibacterial activity against Staphylococcus aureus CCM 3953 after 24 hrs; assay type: functional, organism-based
Staphylococcus aureus [6] = test: Antibacterial activity against methicillin-resistant Staphylococcus aureus MRSA 4591 after 24 hrs; assay type: functional, organism-based
Escherichia coli [7] = test: Antibacterial activity against multi-resistant Escherichia coli C/16702 after 24 hrs; assay type: functional, organism-based
Candida tropicalis = test: Antifungal activity against Candida tropicalis after 48 hrs; assay type: functional, organism-based
HepG2 = test: Antiproliferative activity against human HepG2 cells after 72 hrs by XTT assay; assay type: functional, cell-based; settings: HepG2, 72 h
HCT-116 [8] = test: Cytostatic activity against human HCT116 cells after 72 hrs by MTT assay; assay type: functional, cell-based; settings: HCT-116, 72 h; method in brief: as §1
[9] = Antiproliferative activity against human HeLaS3 cells after 72 hrs by XTT assay; assay type: functional, cell-based; settings: HeLa S3, 72 h
Method in brief: (§2)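 Antiproliferative test on HL-60 promyelocytic leukemia and HeLa S3 cervical carcinoma cells growing in liquid suspension.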

CCRF-CEM = test: Cytostatic activity against human CCRF-CEM cells after 72 hrs by MTT assay; assay type: functional, cell-based; method in brief: as §1
K562 [10] = test: Cytostatic activity against paclitaxel-resistant human K562 cells after 72 hrs by MTT assay; assay type: functional, cell-based; settings: K562, 72 h; method in brief: as §1
Pseudomonas aeruginosa [11] = test: Antibacterial activity against Pseudomonas aeruginosa CCM 3955 after 24 hrs; assay type: functional, organism-based
Pseudomonas aeruginosa [12] = test: Antibacterial activity against multi-resistant Pseudomonas aeruginosa A/16575 after 24 hrs; assay type: functional, organism-based
HCT-116 [13] = test: Cytostatic activity against p53-deficient human HCT116 cells after 72 hrs by MTT assay; assay type: functional, cell-based; settings: HCT-116, 72 h; method in brief: as §1
Escherichia coli [14] = test: Antibacterial activity against Escherichia coli CCM 3954 after 24 hrs; assay type: functional, organism-based
[15] = Cytotoxicity against human HuH7 cells infected with Hepatitis C virus subtype 2a; assay type: cell-based, Huh-7
[16] = tested on: Staphylococcus haemolyticus; test: Antibacterial activity against methicillin-resistant Staphylococcus haemolyticus A/16568 after 24 hrs; assay type: functional, organism-based
HL-60 = test: Antiproliferative activity against human HL60 cells after 72 hrs by XTT assay; assay type: functional, cell-based; settings: HL-60, 72 h; method in brief: as §2
Pichia kudriavzevii = test: Antifungal activity against Candida crusei after 48 hrs; assay type: functional, organism-based
A549 = test: Cytostatic activity against human A549 cells after 72 hrs by MTT assay; assay type: functional, cell-based; settings: A549, 72 h; method in brief: as §1
Candida parapsilosis = test: Antifungal activity against Candida parapsilosis after 48 hrs; assay type: functional, organism-based
[17] = Cytostatic activity against human CEM-DNR-bulk cells after 72 hrs by MTT assay; assay type: functional, cell-based; method in brief: as §1

| Structure (SMILES) | EC50 (Hepatitis C virus [1]) | EC50 (Hepatitis C virus [2]) | Activity (Candida albicans) | IC50 (K562 [3]) | IC50 (BJ) | Activity (Enterococcus faecalis) | CC50 [4] | IC50 (MRC5) | Activity (Staphylococcus aureus [5]) | Activity (Staphylococcus aureus [6]) | Activity (Escherichia coli [7]) | Activity (Candida tropicalis) | IC50 (HepG2) | IC50 (HCT-116 [8]) | IC50 [9] | IC50 (CCRF-CEM) | IC50 (K562 [10]) | Activity (Pseudomonas aeruginosa [11]) | Activity (Pseudomonas aeruginosa [12]) | IC50 (HCT-116 [13]) | also measured |
| --- | --- | --- | --- | --- | --- | --- | --- | --- | --- | --- | --- | --- | --- | --- | --- | --- | --- | --- | --- | --- | --- |
| Nc1nc2c(c(-c3cc4ccccc4o3)cn2[C@@H]2O[C@H](CO)[C@@H](O)[C@H]2O)c(=O)[nH]1 | > 44 µM | > 44 µM | inactive | > 20 µM | > 100 µM | inactive | > 44 µM | > 100 µM | inactive | inactive | inactive | inactive | > 20 µM | > 100 µM | > 20 µM | > 20 µM | > 20 µM | inactive | inactive | > 100 µM | Activity (Escherichia coli [14]): inactive; CC50 [15]: > 44 µM; Activity [16]: inactive; IC50 (HL-60): > 20 µM; Activity (Pichia kudriavzevii): inactive; IC50 (A549): > 100 µM; Activity (Candida parapsilosis): inactive; IC50 [17]: > 20 µM |
| Cc1ncnc2c1ccn2[C@@H]1O[C@H](CO)[C@@H](O)[C@H]1O | 0.02 µM | 0.02 µM | inactive | 0.01 µM | 0.07 µM | inactive | 0.23 µM | 0.09 µM | inactive | inactive | inactive | inactive | 0.06 µM | 0.03 µM | 0.02 µM | 0.01 µM | 0.05 µM | inactive | inactive | 0.06 µM | Activity (Escherichia coli [14]): inactive; CC50 [15]: 0.12 µM; Activity [16]: inactive; IC50 (HL-60): 0.02 µM; Activity (Pichia kudriavzevii): inactive; IC50 (A549): 0.03 µM; Activity (Candida parapsilosis): inactive; IC50 [17]: 0.05 µM |
| C#Cc1cn([C@@H]2O[C@H](CO)[C@@H](O)[C@H]2O)c2ncnc(SC)c12 | 0.21 µM | > 44 µM | inactive | 0.03 µM | 68.6 µM | inactive | > 44 µM | > 100 µM | inactive | inactive | inactive | inactive | > 15 µM | 0.03 µM | 0.11 µM | > 20 µM | 0.07 µM | inactive | inactive | 0.09 µM | Activity (Escherichia coli [14]): inactive; CC50 [15]: > 44 µM; Activity [16]: inactive; IC50 (HL-60): 0.05 µM; Activity (Pichia kudriavzevii): inactive; IC50 (A549): 0.14 µM; Activity (Candida parapsilosis): inactive; IC50 [17]: 0.11 µM |
